Measured values as given in ChEMBL document CHEMBL5696442, “Discovery of type II inhibitors of TGFβ-activated kinase 1 (TAK1) and mitogen-activated protein kinase kinase kinase kinase 2 (MAP4K2)” (J Med Chem, 2015).
Activity calls are given as the source filed them. The rule behind the calls is not given here.

Assays:
[1] = molecular target: T1, Mitogen-activated protein kinase kinase kinase 2 (Homo sapiens) (UniProt Q9Y2U5); assay: Inhibition of MAP3K2 Lys2 labeling site in human Huh-7 cell lysate at 1 uM by KiNativ Profiling analysis relative to control; format: subcellular
T1 sequence (whole entry): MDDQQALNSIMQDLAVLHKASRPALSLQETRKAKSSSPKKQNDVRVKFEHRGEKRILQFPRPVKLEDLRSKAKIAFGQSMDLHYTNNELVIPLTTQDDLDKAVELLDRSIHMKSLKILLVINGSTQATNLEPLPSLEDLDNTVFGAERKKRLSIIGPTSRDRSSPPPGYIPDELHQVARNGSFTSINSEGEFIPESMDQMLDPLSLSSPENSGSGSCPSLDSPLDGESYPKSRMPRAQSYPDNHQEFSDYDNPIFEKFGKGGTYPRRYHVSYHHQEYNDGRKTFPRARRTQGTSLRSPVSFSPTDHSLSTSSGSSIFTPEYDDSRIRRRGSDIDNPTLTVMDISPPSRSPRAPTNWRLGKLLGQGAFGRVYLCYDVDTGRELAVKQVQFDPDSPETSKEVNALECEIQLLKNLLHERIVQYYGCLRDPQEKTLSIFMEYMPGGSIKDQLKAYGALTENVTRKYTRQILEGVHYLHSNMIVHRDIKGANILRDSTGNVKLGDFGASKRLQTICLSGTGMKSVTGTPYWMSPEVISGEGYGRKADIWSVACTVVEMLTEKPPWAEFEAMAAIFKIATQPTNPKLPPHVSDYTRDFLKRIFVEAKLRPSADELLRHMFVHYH

[2] = molecular target: Casein kinase I isoform delta (Homo sapiens) (UniProt P48730); assay: Inhibition of CSNK1D (unknown origin) at 1 uM by Ambit Kinomescan binding assay relative to control
In short: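 In vitro ATP-site competition binding assay against a panel of over 420 kinases (KinomeScan), with compound tested at 10 or 1 μM.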

[3] = molecular target: Serine/threonine-protein kinase 33 (Homo sapiens) (UniProt Q9BYT3); assay: Inhibition of STK33 (unknown origin) at 1 uM by Ambit Kinomescan binding assay relative to control
[4] = molecular target: T2, Inhibitor of nuclear factor kappa-B kinase subunit beta (Homo sapiens) (UniProt O14920); assay: Inhibition of IKKb Lys2 labeling site in human A-375 cells at 5 uM by KiNativ Profiling analysis relative to control; format: cell-based
T2 sequence (whole entry): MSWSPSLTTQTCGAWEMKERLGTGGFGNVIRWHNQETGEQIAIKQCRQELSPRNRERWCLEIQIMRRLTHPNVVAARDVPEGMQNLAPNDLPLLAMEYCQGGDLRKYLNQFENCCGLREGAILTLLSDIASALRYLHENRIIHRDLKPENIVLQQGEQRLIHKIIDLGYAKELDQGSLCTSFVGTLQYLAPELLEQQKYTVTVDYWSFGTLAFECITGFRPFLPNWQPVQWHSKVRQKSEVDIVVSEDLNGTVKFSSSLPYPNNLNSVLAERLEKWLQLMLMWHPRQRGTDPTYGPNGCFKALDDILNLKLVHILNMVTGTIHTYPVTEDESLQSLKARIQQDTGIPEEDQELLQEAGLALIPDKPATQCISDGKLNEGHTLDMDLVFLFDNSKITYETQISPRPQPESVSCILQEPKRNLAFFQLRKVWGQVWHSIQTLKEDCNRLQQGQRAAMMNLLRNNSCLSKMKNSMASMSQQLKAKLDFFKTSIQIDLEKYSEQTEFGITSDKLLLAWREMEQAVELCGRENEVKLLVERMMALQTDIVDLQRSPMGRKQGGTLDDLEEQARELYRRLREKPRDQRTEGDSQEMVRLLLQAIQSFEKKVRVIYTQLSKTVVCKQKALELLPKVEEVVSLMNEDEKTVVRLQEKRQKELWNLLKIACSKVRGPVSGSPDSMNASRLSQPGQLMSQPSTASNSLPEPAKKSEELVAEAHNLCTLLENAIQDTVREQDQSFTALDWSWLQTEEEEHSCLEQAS

[5] = test system: Epidermal growth factor receptor (Homo sapiens), P00533 [L858R]; assay: Inhibition of EGFR L858R mutant (unknown origin) at 10 uM by Ambit Kinomescan binding assay relative to control
[6] = molecular target: Cyclin-dependent kinase 17 (Homo sapiens) (UniProt Q00537); assay: Inhibition of PCTAIRE2 K2 labeling site in human Huh-7 cells at 1 uM by KiNativ Profiling analysis relative to control; format: cell-based
[7] = molecular target: SRSF protein kinase 1 (Homo sapiens) (UniProt Q96SB4); assay: Inhibition of SRPK1 (unknown origin) at 10 uM by Ambit Kinomescan binding assay
[8] = molecular target: Dual specificity protein kinase CLK1 (Homo sapiens) (UniProt P49759); assay: Inhibition of CLK1 (unknown origin) at 10 uM by Ambit Kinomescan binding assay
[9] = molecular target: T3, Mitogen-activated protein kinase kinase kinase kinase 2 (Homo sapiens) (UniProt Q12851); assay: Inhibition of MAP4K2 (GCK) Lys2 labeling site in human A-375 cells at 0.05 uM by KiNativ Profiling analysis relative to control; format: cell-based
T3 sequence (whole entry): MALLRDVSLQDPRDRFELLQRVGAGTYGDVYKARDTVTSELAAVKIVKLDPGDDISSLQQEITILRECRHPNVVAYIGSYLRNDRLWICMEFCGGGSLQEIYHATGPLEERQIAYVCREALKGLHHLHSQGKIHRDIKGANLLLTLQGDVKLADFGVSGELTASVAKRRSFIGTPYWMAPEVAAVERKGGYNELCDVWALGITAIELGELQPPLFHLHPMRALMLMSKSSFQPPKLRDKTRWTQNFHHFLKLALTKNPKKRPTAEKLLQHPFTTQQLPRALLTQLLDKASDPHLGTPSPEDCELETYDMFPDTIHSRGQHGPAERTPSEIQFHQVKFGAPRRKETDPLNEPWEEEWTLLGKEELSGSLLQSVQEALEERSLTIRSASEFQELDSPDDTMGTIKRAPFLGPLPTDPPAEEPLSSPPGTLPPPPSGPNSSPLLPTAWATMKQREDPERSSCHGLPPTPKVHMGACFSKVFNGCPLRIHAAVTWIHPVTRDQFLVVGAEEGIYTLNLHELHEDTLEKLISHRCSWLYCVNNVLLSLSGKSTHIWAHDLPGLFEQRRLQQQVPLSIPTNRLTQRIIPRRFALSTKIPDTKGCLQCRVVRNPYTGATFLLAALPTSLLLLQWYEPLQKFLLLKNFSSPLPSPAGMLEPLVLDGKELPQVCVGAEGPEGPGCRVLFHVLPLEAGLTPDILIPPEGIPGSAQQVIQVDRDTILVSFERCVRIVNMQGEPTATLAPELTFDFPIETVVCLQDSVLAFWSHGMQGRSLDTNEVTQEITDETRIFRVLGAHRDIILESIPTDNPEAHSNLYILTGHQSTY

Chain of Casein kinase I isoform delta (Homo sapiens) (P48730 whole entry, looked up, canonical isoform): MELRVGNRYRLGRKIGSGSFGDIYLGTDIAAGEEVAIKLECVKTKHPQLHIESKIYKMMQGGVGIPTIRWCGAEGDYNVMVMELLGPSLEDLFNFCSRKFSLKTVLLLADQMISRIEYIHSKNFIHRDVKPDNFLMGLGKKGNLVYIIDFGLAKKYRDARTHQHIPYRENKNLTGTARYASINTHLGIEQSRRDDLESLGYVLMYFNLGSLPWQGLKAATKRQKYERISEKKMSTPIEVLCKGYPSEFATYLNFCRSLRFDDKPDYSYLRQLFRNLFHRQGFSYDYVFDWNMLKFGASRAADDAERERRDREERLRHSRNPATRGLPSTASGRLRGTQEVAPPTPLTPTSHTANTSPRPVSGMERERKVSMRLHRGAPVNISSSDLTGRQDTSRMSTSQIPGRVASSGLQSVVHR
Chain of SRSF protein kinase 1 (Homo sapiens) (Q96SB4 whole entry): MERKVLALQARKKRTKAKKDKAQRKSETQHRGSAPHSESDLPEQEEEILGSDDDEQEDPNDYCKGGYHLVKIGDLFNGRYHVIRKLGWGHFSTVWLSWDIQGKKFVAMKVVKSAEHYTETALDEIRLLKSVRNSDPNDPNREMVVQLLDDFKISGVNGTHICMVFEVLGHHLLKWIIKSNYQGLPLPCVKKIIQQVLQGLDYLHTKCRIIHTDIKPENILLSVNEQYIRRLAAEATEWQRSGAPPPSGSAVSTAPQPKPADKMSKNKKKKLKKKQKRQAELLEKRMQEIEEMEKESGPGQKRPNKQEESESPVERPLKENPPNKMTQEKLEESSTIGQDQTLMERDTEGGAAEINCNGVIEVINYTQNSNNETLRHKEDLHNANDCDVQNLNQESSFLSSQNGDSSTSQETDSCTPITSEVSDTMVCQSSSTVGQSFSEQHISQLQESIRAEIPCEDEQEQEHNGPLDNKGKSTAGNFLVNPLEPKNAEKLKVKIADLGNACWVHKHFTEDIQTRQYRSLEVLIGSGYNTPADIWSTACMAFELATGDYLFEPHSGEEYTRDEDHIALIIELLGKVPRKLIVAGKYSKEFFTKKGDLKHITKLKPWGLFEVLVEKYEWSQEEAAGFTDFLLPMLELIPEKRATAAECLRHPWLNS
Chain of Epidermal growth factor receptor (Homo sapiens), P00533 [L858R] (P00533 whole entry L858R): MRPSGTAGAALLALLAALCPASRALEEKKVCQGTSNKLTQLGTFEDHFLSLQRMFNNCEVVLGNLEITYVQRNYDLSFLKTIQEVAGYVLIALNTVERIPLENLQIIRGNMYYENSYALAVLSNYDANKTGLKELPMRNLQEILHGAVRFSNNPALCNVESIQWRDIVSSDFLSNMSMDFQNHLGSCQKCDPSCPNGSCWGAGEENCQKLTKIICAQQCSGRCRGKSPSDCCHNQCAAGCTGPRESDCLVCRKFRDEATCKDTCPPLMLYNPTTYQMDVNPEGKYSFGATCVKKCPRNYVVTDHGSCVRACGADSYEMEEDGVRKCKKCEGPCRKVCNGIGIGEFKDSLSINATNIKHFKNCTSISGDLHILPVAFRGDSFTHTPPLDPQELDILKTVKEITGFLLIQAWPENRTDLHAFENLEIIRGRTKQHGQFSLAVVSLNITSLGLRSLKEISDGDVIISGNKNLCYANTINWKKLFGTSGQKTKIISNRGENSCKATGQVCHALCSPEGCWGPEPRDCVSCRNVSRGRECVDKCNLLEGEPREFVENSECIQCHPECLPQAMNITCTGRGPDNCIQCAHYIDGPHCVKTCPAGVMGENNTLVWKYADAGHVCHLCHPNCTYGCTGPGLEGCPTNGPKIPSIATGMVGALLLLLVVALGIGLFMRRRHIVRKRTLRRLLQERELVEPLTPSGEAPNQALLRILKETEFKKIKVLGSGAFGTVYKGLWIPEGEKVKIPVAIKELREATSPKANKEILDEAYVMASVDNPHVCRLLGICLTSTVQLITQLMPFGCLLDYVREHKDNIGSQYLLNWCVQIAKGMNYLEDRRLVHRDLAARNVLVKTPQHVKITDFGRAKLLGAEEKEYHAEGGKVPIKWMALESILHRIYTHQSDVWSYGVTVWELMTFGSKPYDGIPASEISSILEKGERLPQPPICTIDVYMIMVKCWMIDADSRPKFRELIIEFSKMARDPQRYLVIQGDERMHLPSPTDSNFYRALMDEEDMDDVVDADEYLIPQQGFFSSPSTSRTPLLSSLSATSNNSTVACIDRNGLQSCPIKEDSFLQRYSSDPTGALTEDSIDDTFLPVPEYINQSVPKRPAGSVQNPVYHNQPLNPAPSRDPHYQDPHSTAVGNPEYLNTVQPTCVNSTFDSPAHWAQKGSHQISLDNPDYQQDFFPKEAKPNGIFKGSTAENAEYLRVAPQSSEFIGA
Chain of Dual specificity protein kinase CLK1 (Homo sapiens) (P49759 whole entry, looked up): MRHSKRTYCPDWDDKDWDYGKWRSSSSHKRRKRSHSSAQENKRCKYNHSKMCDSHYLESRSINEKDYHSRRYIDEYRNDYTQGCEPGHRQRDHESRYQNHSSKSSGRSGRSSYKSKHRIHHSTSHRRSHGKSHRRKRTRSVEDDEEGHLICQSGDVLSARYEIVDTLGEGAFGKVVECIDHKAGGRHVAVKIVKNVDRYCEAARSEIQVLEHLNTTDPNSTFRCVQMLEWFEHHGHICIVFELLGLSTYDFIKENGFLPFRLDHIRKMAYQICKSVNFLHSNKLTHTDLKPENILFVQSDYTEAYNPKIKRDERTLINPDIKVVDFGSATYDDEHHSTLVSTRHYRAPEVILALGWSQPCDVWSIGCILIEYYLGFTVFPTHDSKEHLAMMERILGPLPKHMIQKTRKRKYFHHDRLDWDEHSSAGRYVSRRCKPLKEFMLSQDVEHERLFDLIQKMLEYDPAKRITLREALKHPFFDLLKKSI
Chain of Cyclin-dependent kinase 17 (Homo sapiens) (Q00537 whole entry, looked up): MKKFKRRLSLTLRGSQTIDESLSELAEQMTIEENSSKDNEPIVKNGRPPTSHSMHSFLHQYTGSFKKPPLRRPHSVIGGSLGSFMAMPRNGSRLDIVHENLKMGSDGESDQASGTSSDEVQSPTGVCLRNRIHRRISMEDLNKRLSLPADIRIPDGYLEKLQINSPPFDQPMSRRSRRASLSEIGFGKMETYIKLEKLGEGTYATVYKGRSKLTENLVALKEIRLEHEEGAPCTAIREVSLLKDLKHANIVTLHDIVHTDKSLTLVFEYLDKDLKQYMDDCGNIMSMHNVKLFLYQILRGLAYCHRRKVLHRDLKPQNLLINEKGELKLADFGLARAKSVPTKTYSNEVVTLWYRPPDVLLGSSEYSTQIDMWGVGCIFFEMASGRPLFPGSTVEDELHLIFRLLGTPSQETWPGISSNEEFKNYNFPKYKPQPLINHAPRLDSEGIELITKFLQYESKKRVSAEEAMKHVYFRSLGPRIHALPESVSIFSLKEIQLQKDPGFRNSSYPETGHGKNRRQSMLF
Chain of Serine/threonine-protein kinase 33 (Homo sapiens) (Q9BYT3 whole entry, looked up): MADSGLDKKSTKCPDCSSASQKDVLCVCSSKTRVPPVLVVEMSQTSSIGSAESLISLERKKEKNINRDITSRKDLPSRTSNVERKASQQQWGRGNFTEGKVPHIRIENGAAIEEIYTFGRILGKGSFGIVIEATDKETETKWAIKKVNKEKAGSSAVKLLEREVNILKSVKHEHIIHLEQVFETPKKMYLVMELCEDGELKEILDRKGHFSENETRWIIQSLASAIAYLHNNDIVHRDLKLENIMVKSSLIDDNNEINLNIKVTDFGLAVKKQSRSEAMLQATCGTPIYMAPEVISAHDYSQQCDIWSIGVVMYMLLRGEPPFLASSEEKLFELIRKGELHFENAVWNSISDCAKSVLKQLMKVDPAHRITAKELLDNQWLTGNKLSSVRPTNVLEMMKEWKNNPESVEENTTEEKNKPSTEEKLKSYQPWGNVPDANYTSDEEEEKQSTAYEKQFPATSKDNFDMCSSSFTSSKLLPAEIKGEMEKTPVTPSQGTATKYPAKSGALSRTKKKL

## CNc1cc(Oc2cc(C(=O)Nc3cc(N4CCN(C)CC4)cc(C(F)(F)F)c3)ccc2C)ncn1
[1]
  inhibition: 1.9%

## CCN1CCN(Cc2ccc(NC(=O)c3ccc(C)c(/C=C/c4cnc5[nH]ccc5c4OC)c3)cc2C(F)(F)F)CC1
[2]
  inhibition: 84%
[3]
  inhibition: 78%
[4]
  inhibition: 50.5%

## CCN1CCN(Cc2ccc(NC(=O)c3ccc(C)c(Oc4ccnc5[nH]ccc45)c3)cc2C(F)(F)F)CC1
[5]
  inhibition: 14%
[6]
  inhibition: -3.4%
[7]
  inhibition: inactive
[8]
  inhibition: inactive
[9]
  inhibition: 95.1%
